The source made the active and inactive calls. No cut-off for these calls is given here.

Usually residual activity stands for the signal under treatment as a percentage of the control signal.

Assay [1] has as its system REF52. Put plainly: Induction of microtubule depolymerization in rat REF52 cells at 2 uM after 30 mins by fluorescence assay. In kind it is cell-based.
The test system of assay [2] is REF52. Put plainly: Induction of microtubule depolymerization in rat REF52 cells at 27.5 to 55 uM after 30 mins by fluorescence assay relative to control. In kind it is cell-based.
Assay [3] concerns the target Tubulin beta-6 chain (Arabidopsis thaliana) (UniProt P29514). Put plainly: Effect on GFP-tagged tubulin beta6 polymerization in Arabidopsis thaliana (L.) Heynh assessed as growth of lagging end at 25 uM after 10 mins by confocal microscopic analysis (reference value: 3.54 +/- 2.48 um/min).
In assay [4] the test system is REF52. Put plainly: Effect on actin depolymerization in rat REF52 cells at 27.5 uM after 30 mins by fluorescence assay. The assay is classed as cell-based. In short, it runs like this: (§1)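 HeLa or Ref52 cells were grown in DMEM with 10% fetal calf serum at 37 °C/5% CO2. Compound was dissolved in DMSO and diluted in serum-free DMEM. Cells were permeabilized and fixed in paraformaldehyde/Triton X-100. MTs were immunostained with DM1A plus an Alexa 488 secondary, and actin was stained with Alexa 555-phalloidin. Cells were examined by confocal microscopy.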

Assay [5] relates to REF52. Put plainly: Induction of microtubule depolymerization in rat REF52 cells at 27.5 uM by fluorescence assay. The assay is classed as cell-based. As to conditions: TDE = time-dependent effect.
The target of assay [6] is Tubulin beta-6 chain (Arabidopsis thaliana) (UniProt P29514). Put plainly: Effect on GFP-tagged tubulin beta6 polymerization in Arabidopsis thaliana (L.) Heynh assessed as shorten lagging end at 25 uM after 10 mins by confocal microscopic analysis (reference value: 3.57 +/- 2.33 um/min).
Assay [7] is filed under the species Bos taurus. Put plainly: Inhibition of rhodamine-labeled bovine brain tubulin polymerization assessed as shorter microtubules at 20 uM after 20 mins by fluorescence microscopic analysis relative to control; values are per cent of control.
The species entered for assay [8] is Bos taurus. Put plainly: Inhibition of rhodamine-labeled bovine brain tubulin polymerization assessed as number of microtubules at 20 uM after 20 mins by fluorescence microscopic analysis relative to control; values are per cent of control.
The test system of assay [9] is HeLa. Put plainly: Effect on actin depolymerization in human HeLa cells at 27.5 uM after 30 mins by fluorescence assay. The assay is classed as cell-based. In short, it runs like this: as §1
The test system of assay [10] is REF52. Put plainly: Induction of microtubule depolymerization in rat REF52 cells at 27.5 uM after 30 mins by fluorescence assay. The assay is classed as cell-based.
The subject of assay [11] is REF52. Put plainly: Induction of microtubule depolymerization in rat REF52 cells assessed as decrease in fluorescence associated with fibers at 27.5 uM incubated for 5 to 30 mins measured after 30 mins relative to control. In kind it is cell-based. The arrangement: scale not given: the % may be the effect or the level left.
In assay [12] the target is Tubulin beta-6 chain (Arabidopsis thaliana) (UniProt P29514). Put plainly: Effect on GFP-tagged tubulin beta6 polymerization in Arabidopsis thaliana (L.) Heynh at 25 uM after 10 mins by confocal microscopic analysis.
Assay [13] has as its system REF52. Put plainly: Induction of microtubule depolymerization in rat REF52 cells after 30 mins by fluorescence assay. In kind it is cell-based.
The target in assay [14] is Tubulin beta-6 chain (Arabidopsis thaliana) (UniProt P29514). Put plainly: Effect on GFP-tagged tubulin beta6 polymerization in Arabidopsis thaliana (L.) Heynh assessed as shorten leading end at 25 uM after 10 mins by confocal microscopic analysis (reference value: 15.43 +/- 5.37 um/min).
Assay [15] relates to HeLa. Put plainly: Induction of microtubule depolymerization in human HeLa cells at 27.5 uM after 30 mins by fluorescence assay. In kind it is cell-based. The method, boiled down: as §1
The target in assay [16] is Tubulin beta-6 chain (Arabidopsis thaliana) (UniProt P29514). Put plainly: Effect on GFP-tagged tubulin beta6 polymerization in Arabidopsis thaliana (L.) Heynh assessed as growth of leading end at 25 uM after 10 mins by confocal microscopic analysis (reference value: 5.79 +/- 1.15 um/min).
Assay [17] concerns Arabidopsis thaliana. Put plainly: Effect on GFP-talin-tagged actin dynamics in Arabidopsis thaliana (L.) Heynh at 25 uM after 10 mins by confocal microscopic analysis. The method, boiled down:
(§2)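 GFP-talin (actin marker) Arabidopsis Columbia seedlings were raised on MS medium with 4 days of dark stratification at 4 °C, then grown at 24 °C under a 16/8 h photoperiod. Cotyledons of 7-day-old seedlings were treated with 25 μM for 10 min. Actin fiber organization and dynamics were followed by confocal time-lapse imaging.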

For assay [18], the system named is Arabidopsis thaliana. Put plainly: Effect on GFP-talin-tagged actin organization in Arabidopsis thaliana (L.) Heynh at 25 uM after 10 mins by confocal microscopic analysis. The method, boiled down:
as §2

Assay [19] has as its system REF52. Put plainly: Induction of microtubule depolymerization in rat REF52 cells at 0.1 uM after 30 mins by fluorescence assay. The assay is classed as cell-based. The method, boiled down:
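Ref52 cells in serum-free DMEM, treated 30 min. Permeabilized with 3% paraformaldehyde and 0.5% Triton X-100, then fixed in 3% paraformaldehyde plus 1% glutaraldehyde, quenched with borohydride. Stained with anti-tubulin DM1A and Alexa 488 secondary, imaged by confocal microscopy. FiberScore gives total fluorescence associated with fibers. Mean ± standard error, Scheffe's test at p < 0.05.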

Assay [20] deals with REF52. Put plainly: Effect on actin depolymerization in rat REF52 cells assessed as effect on ratio of soluble to insoluble protein fraction at 0.1 uM after 30 mins by Western blot analysis. In kind it is cell-based. The method, boiled down:
(§3)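 Ref52 rat embryonic fibroblasts grown in DMEM with 10% FCS at 37 °C/5% CO2 and dosed for 30 min in serum-free DMEM. Triton X-100 fractionation: 3 min extraction at room temperature in 50 mM MES pH 6.8 with 2.5 mM EGTA, 5 mM MgCl2 and 0.5% Triton. Equal volumes of soluble and insoluble fractions run on SDS-PAGE. Western blot with anti-tubulin DM1A and anti-actin C4, HRP chemiluminescence, band densitometry. Four independent experiments.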

Assay [21] has as its system REF52. Put plainly: Induction of microtubule depolymerization in rat REF52 cells assessed as […] in ratio of soluble to insoluble tubulin fraction at 0.1 uM after 30 mins by Western blot analysis. The assay is classed as cell-based. In short, it runs like this:
as §3
A general note: In western blotting, separated proteins are transferred to a membrane and probed.

The species entered for assay [22] is Bos taurus. Put plainly: Inhibition of rhodamine-labeled bovine brain tubulin polymerization assessed as shorter microtubules at 20 uM after 20 mins by fluorescence microscopic analysis relative to control. In short, it runs like this:
(§4)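 Purified bovine brain tubulin mixed with rhodamine-tubulin and GTP was polymerized in MRB80 (80 mM PIPES/KOH pH 6.8, 1 mM MgCl2, 1 mM EGTA) plus 6% glycerol, with 20 μM compound or 0.01% DMSO. Incubation was 20 min at 37 °C, stopped with 0.5% glutaraldehyde. MT number and total length were measured by wide-field fluorescence microscopy. Data are average ± SE, compared by Scheffe's test.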

For assay [23], the species on record is Bos taurus. Put plainly: Inhibition of rhodamine-labeled bovine brain tubulin polymerization assessed as number of microtubules at 20 uM after 20 mins by fluorescence microscopic analysis relative to control. The method, boiled down:
as §4

Assay [24] relates to REF52. Put plainly: Induction of microtubule depolymerization in rat REF52 cells at 27.5 uM after 5 to 30 mins by fluorescence assay relative to control. The assay is classed as cell-based.
Assay [25] relates to REF52. Put plainly: Induction of microtubule depolymerization in rat REF52 cells at 6.9 to 13.8 uM after 30 mins by fluorescence assay relative to control. The assay is classed as cell-based.

Sequence of Tubulin beta-6 chain (Arabidopsis thaliana) (P29514 whole entry): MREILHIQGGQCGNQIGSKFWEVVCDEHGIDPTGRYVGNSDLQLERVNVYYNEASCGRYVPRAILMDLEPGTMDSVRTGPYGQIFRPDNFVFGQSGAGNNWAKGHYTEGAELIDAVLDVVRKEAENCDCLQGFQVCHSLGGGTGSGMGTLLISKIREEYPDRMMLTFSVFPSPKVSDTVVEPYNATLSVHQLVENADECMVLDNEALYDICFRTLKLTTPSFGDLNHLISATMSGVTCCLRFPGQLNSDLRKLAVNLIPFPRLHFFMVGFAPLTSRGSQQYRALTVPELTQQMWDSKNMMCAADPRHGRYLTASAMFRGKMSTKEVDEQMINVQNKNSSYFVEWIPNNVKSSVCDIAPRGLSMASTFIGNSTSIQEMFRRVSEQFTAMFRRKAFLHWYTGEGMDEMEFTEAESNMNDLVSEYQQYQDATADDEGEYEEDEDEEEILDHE

For the molecule `CC(=O)O[C@H]1C(=O)[C@@]2(C)[C@H]([C@H](OC(=O)c3ccccc3)[C@]3(O)C[C@H](OC(=O)[C@H](O)[C@@H](NC(=O)c4ccccc4)c4ccccc4)C(C)=C1C3(C)C)[C@]1(OC(C)=O)CO[C@@H]1C[C@@H]2O`, the outcome in the assay on REF52 [1] was Active.

With `CC(C)=CCC[C@@H](C)CC=O`, the Activity with REF52 [2] was 20%; in assay [3], 0 um/min; in the assay with REF52 [5], “tde”; in assay [6], 0 um/min; with REF52 [11], 20%; in the assay with REF52 [13] it was “Dose-dependent effect”. The Activity in [14] and in [16] was 0 um/min in each case. Further, the outcome with REF52 [4], with HeLa [9], in the assay with Arabidopsis thaliana [17] and in the assay on Arabidopsis thaliana [18] was inactive. Moreover, the results for the residual activity in the assay listed under Bos taurus [7] and in the assay filed under Bos taurus [8] were 30% and 40%, respectively. Further, the outcome (with REF52 [10]; in assay [12]; with HeLa [15]) was Active.

With `CC[C@]1(O)C[C@@H]2CN(CCc3c([nH]c4ccccc34)[C@@](C(=O)OC)(c3cc4c(cc3OC)N(C)[C@H]3[C@@](O)(C(=O)OC)[C@H](OC(C)=O)[C@]5(CC)C=CCN6CC[C@]43[C@@H]65)C2)C1`, the outcome in the assay with REF52 [19] was Active.

Take `COc1cc2c(c(OC)c1OC)-c1ccc(OC)c(=O)cc1[C@@H](NC(C)=O)CC2`: in the assay with REF52 [20], the outcome was inactive. The result in the assay with REF52 [21] and in the assay with REF52 [19] was Active.

In the case of `CC(C)=CCC[C@H](C)CC=O`, the Activity was 50% in the assay on REF52 [2]; 1.66 um/min in [3]; “tde” in the assay on REF52 [5]; 7.48 um/min in [6]; “Dose-dependent effect” with REF52 [13]; 14.6 um/min in assay [14]. The Activity in the assay with REF52 [24] worked out at 60%; in [16], 5.94 um/min. Besides, the outcome (in the assay on REF52 [4]; in the assay on HeLa [9]; in the assay with REF52 [10]; in assay [12]; with HeLa [15]; with REF52 [25]) was inactive. In addition, the result in the assay with Arabidopsis thaliana [17] and with Arabidopsis thaliana [18] was inactive. The inhibition entry in the assay listed under Bos taurus [22] and in the assay listed under Bos taurus [23] was “inactive” each time.

The record behind these values is ChEMBL document CHEMBL2424543, “Enantioselective effects of (+)- and (-)-citronellal on animal and plant microtubules” (J Nat Prod, 2013).
